# High-throughput results as filed in PubChem BioAssay.
# MrgX1 ag: human MrgX1 receptor agonism, primary screen | B-score at 10 µM | Q96LB2 | hit rate 0.44% among 310,000 | MrgX1-HEK293 cells, Fluo-4 calcium fluorescence, agonist mode; active compounds read high;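 active means calcium response B-score plate-corrected fluorescence ratio at least 3 library SD, with starting fluorescence B-score inside 5 SD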
# Target sequence (Q96LB2 whole entry, looked up): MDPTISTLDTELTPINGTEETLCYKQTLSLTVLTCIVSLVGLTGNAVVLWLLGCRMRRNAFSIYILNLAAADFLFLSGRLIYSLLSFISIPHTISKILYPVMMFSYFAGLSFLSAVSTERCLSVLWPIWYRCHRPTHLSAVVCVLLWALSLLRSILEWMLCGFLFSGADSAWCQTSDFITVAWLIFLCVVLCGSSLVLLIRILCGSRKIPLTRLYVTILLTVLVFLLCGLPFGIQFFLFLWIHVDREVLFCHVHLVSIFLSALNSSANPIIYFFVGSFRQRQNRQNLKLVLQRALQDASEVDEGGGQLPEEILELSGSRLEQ
#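 Material: MrgX1-expressing HEK293 cells / Dosing: compound as first of three additions / Incubation: overnight seeding, then 1 h dark dye loading / Signal: Fluo-4 NW calcium fluorescence / Evaluation: B-scored fluorescence response ratio / Benchmarks: positive and negative control wells on each plate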
# MrgX1 allo act: allosterically activates human MrgX1 receptor signaling. B-score at 10 µM. Q96LB2. AID 588675. MrgX1-HEK293, Fluo-4 calcium flux, FDSS; active compounds read high. hit rate 0.63% among 310,000;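 active means plate-corrected calcium response at least 3 library SD above typical, normal starting fluorescence, not activating the receptor alone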;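 further: compound read alongside a low EC10 to EC30 dose of BAM8-22 agonist; peak minus trough fluorescence over baseline measured at the second addition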
# Cl transport mod: modulators of human KCC2 chloride dependent transport; Q9H2X9; KCC2 cells, thallium flux FluoZin-2 fluorescence; B-score of Tl+ flux slope (higher = more flux/activation; lower = inhibition) at 10 µM; hit rate 2.2% among 190,000; AID 1456;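 active means thallium flux slope and its plate-corrected score both differing from the plate sample mean at a set confidence after two filtering rounds, in either direction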;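 further: slope of fluorescence scaled to starting intensity during 10 to 20 s after thallium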
# MrgX1 antag: human MrgX1 receptor antagonism, primary screen. Q96LB2. MRGX1-HEK293 calcium flux, Fluo-4, BAM8-22 antagonism; active compounds read low. B-score at 10 µM. hit rate 1.3% among 310,000. AID 588676;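 active means calcium-response B-score plate-corrected more than 3 library SD below zero, starting fluorescence within 5 deviations, no agonist response on first addition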;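 further: peak minus trough fluorescence over baseline after final BAM8-22 challenge near maximal dose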
# RGS4 inh: inhibitors of human RGS4; B-score at 10 µM; HEK293 M3R/RGS4 inducible, Fluo-4 calcium flux; active compounds read high; triggered by carbachol at its EC20; AID 463165; hit rate 0.45% among 310,000;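 active means B-score, a plate-corrected calcium signal, over three deviations above library mean, with baseline fluorescence within five deviations of library mean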;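 further: RGS4 expression induced by doxycycline in cells with stable M3 receptor; B-score is computed from the integrated fluorescence ratio over baseline after carbachol; higher B-score means a larger calcium signal and so more RGS4 inhibition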
# Target sequence (P49798 whole entry, looked up): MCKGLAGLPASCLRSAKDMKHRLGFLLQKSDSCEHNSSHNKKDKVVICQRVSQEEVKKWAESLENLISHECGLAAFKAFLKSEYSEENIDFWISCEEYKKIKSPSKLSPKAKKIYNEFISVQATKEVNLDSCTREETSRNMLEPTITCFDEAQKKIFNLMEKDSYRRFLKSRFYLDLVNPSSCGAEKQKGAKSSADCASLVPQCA
# RGS4 act: RGS4 potentiation or activation. HEK293 M3R/inducible RGS4, carbachol calcium flux Fluo4; active compounds read low. B-score at 10 µM. hit rate 0.92% among 310,000;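 active means B-score of the integrated calcium signal more than 4 SD below the library mean, with starting fluorescence not abnormally high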;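 further: negative B-score means reduced calcium response which marks RGS4 activation or potentiation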
#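 System: HEK293 FlpIn-TREx cells, stable M3R, doxycycline-inducible RGS4. Timing: overnight RGS4 induction, 30 min dye load 37 °C, 20 min compound RT. Also added: carbachol, ECmax concentration. Measured by: Fluo4 fluorescence kinetic imaging of calcium. Evaluation: integrated calcium ratio converted to B score.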
# RGS4 activ val: RGS4 activation, validation assay; shares compounds with RGS4 act; HEK293 M3R/RGS4 inducible, carbachol calcium flux Fluo4; inhibition, % at 10 µM; hit rate 89% among 1,100; AID 602282;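 active means inhibition above 3 SD of the buffer control wells, cut at about 41% in these data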;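 further: signal is the integrated peak-minus-minimum Fluo4 fluorescence over baseline ratio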
# M3R Ca counter: counter-screen for RGS4 activators: effect in non-induced cells. shares compounds with RGS4 act. HEK293 M3R non-induced RGS4, Fluo4 calcium flux; after carbachol challenge at its EC90. inhibition, % at 10 µM. hit rate 82% among 1,100;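 active means inhibition exceeding 3 SD of buffer-only control wells, cut at about 26% in these data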;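 further: percent drop in integrated peak-minus-baseline over baseline Fluo4 ratio after carbachol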
# Active calls of the source: *; i = inactive; nt = no result given. Hits are enriched below; roughly 4.7% of the tested compounds scored in any of these assays.
SMILES,MrgX1 ag,MrgX1 allo act,Cl transport mod,MrgX1 antag,RGS4 inh,RGS4 act,RGS4 activ val,M3R Ca counter
COc1cccc(OC)c1OCCNCC1CSc2ccccc2O1 (configuration not stated),i,i,nt,i,i,-8.1*,0,0
Cc1ccc2c(c1)NC(=O)C(CC(=O)Nc1ccc(CN3CCC(C)CC3)cc1)O2 (configuration not stated),i,i,0.23,i,i,-7.7*,92*,95*
CC1S/C(=N/N=C/c2ccco2)N(Cc2ccc(F)cc2)C1=O (configuration not stated),i,i,-0.36,i,i,i,nt,nt
CCOc1cc(/C=N\NC(=O)OC)ccc1OC(=O)c1ccco1,i,i,-0.52,i,i,i,nt,nt
NCCCC(=O)N1c2ccccc2Sc2ccc(Cl)cc21,i,i,nt,i,i,-7.9*,91*,85*
COc1ccc(-c2csc3ncnc(N4CCN(c5ccccc5OC)CC4)c23)cc1,i,i,nt,i,i,-8.6*,86*,49*
CN(C(=O)COc1ccc(S(=O)(=O)N2CCOCC2)cc1[N+](=O)[O-])C1CCS(=O)(=O)C1 (configuration not stated),i,i,-0.0047,i,i,i,nt,nt
Cc1ccc(C)c(NC(=O)C(NCC(C)(C)N2CCOCC2)c2ccccc2)c1 (configuration not stated),i,i,-0.046,i,i,-10*,92*,95*
CCc1ccc(N2CC(C(=O)NC3CCCCC3C)CC2=O)cc1 (configuration not stated),i,i,nt,i,i,i,nt,nt
CC(=O)NS(=O)(=O)c1ccc(NC(=O)c2cccc3ccccc23)cc1,i,i,nt,i,i,i,nt,nt
Cc1cc(C)c(S(=O)(=O)Cc2ccccc2)c(OC(C)C)n1,i,i,nt,i,i,i,nt,nt
O=C(c1ccco1)N1CCN(C(=S)Nc2ccccc2C(F)(F)F)CC1,i,i,nt,i,i,i,nt,nt
COc1ccc(Br)cc1C(=O)NC(=S)Nc1ccc(CN2CCOCC2)cc1,i,i,nt,i,i,-9.8*,92*,87*
COC(=O)c1ccc(NC(=O)CNS(=O)(=O)c2cccs2)cc1,i,i,0.016,i,i,i,nt,nt
COc1ccc(NC(=O)CCNC(=O)Cn2ccc3ccccc3c2=O)cc1Cl,i,i,nt,i,i,i,nt,nt
CCOC(=O)COc1nc2c(c(-c3ccco3)c1C#N)CCc1ccccc1-2,i,i,-0.084,i,i,-7.8*,82*,37*
COCCNC(=O)C(OC(=O)C1=Cc2ccccc2OC1)C(C)C (configuration not stated),i,i,-0.79,i,i,i,nt,nt
Cc1cc(C(=O)N2CCCC(CCC(=O)N3CCN(c4ccccn4)CC3)C2)c(C)o1 (configuration not stated),i,i,nt,i,i,i,nt,nt
COc1ccc(CNC(=O)COC(=O)c2cccs2)cc1,i,i,nt,i,i,i,nt,nt
CC(C)(C)N(Cc1ccccc1)C(=O)c1cc2ccccc2o1,i,i,nt,i,i,-7.6*,91*,93*
COc1ccc(NC(=O)C(=O)NCC2CCCN2S(=O)(=O)c2cccs2)cc1 (configuration not stated),i,i,nt,i,i,i,nt,nt
CN(Cc1cccs1)C(=O)CNC(=O)c1ccco1,i,i,nt,i,i,i,nt,nt
CCc1ccc(OCC(=O)N2CCN=C2c2ccccc2)cc1,i,i,nt,i,i,-8.6*,0,0
O=C(COc1ccccc1)Nc1cccc(-c2nc3ccccc3[nH]2)c1,i,i,-2.4,i,i,-8.1*,76*,37*
CCOc1ccc(S(=O)(=O)NC(C)(C)C)cc1-c1nc2c(C(C)(C)C)nn(C)c2c(=O)[nH]1,i,i,-1.4,i,i,-10*,76*,46*
SMILES,MrgX1 ag,MrgX1 allo act,Cl transport mod,MrgX1 antag,RGS4 inh,RGS4 act,RGS4 activ val,M3R Ca counter
O=C(c1ccc(F)cc1)N1CCN(Cc2ccccc2)CC1,i,i,nt,i,i,i,nt,nt
Cc1ccc(C(=O)NCCCNC(=O)Cc2ccccc2)cn1,i,i,nt,i,i,i,nt,nt
Cc1cccc(C)c1C(=NCCCN(C)C)c1ccccc1,i,i,0.77,i,i,-9.4*,92*,80*
Cn1ccnc1C1CCCCN1Cc1nc(Cc2cccc(C(F)(F)F)c2)no1 (configuration not stated),i,i,nt,i,i,-10*,78*,40*
COc1cc(C(=O)Oc2cccc(Nc3ncnc4ccccc34)c2)cc(OC)c1OC,i,i,-0.084,i,i,-12*,92*,80*
CCN(CC)S(=O)(=O)c1cc(NC(=O)C(C)N2CCN(c3ccccn3)CC2)ccc1C (configuration not stated),i,i,-0.0089,i,i,-9.1*,64*,0
Cc1cc(OC(C)C(=O)Nc2ccncc2)ccc1Cl (configuration not stated),i,i,nt,i,i,i,nt,nt
COc1ccc(/C=N/NC(=O)c2cc(C(C)(C)C)[nH]n2)cc1COc1ccc(F)cc1F,i,i,-0.41,i,i,-12*,74*,27*
COc1ccc(CCC(C)N2CCC(Oc3ccc(C(=O)N4CCCC4)cc3)CC2)cc1 (configuration not stated),i,i,nt,i,i,-7.6*,84*,44*
CCCCS/C(=C(/C#N)C(N)=O)c1cc2c([nH]1)CCCC2,i,i,nt,i,i,-8.2*,94*,92*
CCN(CC#CCC(O)(c1ccccc1)c1ccccc1)C(C)C,i,i,0.15,i,i,-8.3*,79*,30*
NC(=O)c1cc(S(=O)(=O)NCc2cccs2)cs1,i,i,nt,i,i,i,nt,nt
COc1cccc(CNC(=O)CCCN2C(=O)C(c3ccccc3)Oc3cccnc32)c1OC (configuration not stated),i,i,nt,i,i,i,nt,nt
CC1=C(c2ccccc2)SC2=NCCN21,i,i,nt,i,i,-9.7*,75*,31*
Cc1cccc(N2CCN(C(=O)CSc3nc4ccccc4nc3N3CC(C)OC(C)C3)CC2)c1C (configuration not stated),i,i,nt,i,i,-8.1*,85*,84*
